In ChEMBL document CHEMBL1136005 (J Med Chem, 2002):

Key:
[1] = biological target: Platelet-derived growth factor receptor (Homo sapiens, UniProt P09619+P16234); test: Concentration required for 50% inhibition against autophosphorylation of Platelet-derived growth factor receptor beta in intact cells using a two site ELISA; type: cell-based
[2] = Plasma concentration was determined after 8 hr at a dose 30 mg/kg administered orally to rat-2; type: ADME, organism-based; parameters: dose 30 mg/kg, route oral; conditions: po
Summary of the method: (§1)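 Sprague-Dawley rats, n=2 per compound, dosed orally at 30 mg/kg. Plasma drug concentration measured 1 and 8 h after dosing.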

[3] = Plasma concentration was determined after 8 hr at a dose 30 mg/kg administered orally to rat-1; type: ADME, organism-based; parameters: dose 30 mg/kg, route oral; conditions: po; summary of the method: as §1
[4] = Plasma concentration was determined after 1 hr at a dose 30 mg/kg administered orally to rat-1; type: ADME, organism-based; parameters: dose 30 mg/kg, route oral; conditions: po; summary of the method: as §1
[5] = Plasma concentration was determined after 1 hr at a dose 30 mg/kg administered orally to rat-2; type: ADME, organism-based; parameters: dose 30 mg/kg, route oral; conditions: po; summary of the method: as §1
Protein kinase C (PKC) = test: Inhibition of Protein kinase C; type: protein assay
Summary of the method: (§2)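 Substrate phosphorylation measured in an in vitro assay with purified enzyme; IC50 values in µmol/L.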

[6] = biological target: Fibroblast growth factor receptor (Homo sapiens, UniProt P22607+P11362+P22455+P21802); test: Inhibition of Fibroblast growth factor receptor autophosphorylation; type: protein assay
[7] = biological target: Mast/stem cell growth factor receptor Kit (Homo sapiens, UniProt P10721); test: Inhibition of Mast/stem cell growth factor receptor (c-kit) autophosphorylation
Sequence of Mast/stem cell growth factor receptor Kit (P10721 whole entry): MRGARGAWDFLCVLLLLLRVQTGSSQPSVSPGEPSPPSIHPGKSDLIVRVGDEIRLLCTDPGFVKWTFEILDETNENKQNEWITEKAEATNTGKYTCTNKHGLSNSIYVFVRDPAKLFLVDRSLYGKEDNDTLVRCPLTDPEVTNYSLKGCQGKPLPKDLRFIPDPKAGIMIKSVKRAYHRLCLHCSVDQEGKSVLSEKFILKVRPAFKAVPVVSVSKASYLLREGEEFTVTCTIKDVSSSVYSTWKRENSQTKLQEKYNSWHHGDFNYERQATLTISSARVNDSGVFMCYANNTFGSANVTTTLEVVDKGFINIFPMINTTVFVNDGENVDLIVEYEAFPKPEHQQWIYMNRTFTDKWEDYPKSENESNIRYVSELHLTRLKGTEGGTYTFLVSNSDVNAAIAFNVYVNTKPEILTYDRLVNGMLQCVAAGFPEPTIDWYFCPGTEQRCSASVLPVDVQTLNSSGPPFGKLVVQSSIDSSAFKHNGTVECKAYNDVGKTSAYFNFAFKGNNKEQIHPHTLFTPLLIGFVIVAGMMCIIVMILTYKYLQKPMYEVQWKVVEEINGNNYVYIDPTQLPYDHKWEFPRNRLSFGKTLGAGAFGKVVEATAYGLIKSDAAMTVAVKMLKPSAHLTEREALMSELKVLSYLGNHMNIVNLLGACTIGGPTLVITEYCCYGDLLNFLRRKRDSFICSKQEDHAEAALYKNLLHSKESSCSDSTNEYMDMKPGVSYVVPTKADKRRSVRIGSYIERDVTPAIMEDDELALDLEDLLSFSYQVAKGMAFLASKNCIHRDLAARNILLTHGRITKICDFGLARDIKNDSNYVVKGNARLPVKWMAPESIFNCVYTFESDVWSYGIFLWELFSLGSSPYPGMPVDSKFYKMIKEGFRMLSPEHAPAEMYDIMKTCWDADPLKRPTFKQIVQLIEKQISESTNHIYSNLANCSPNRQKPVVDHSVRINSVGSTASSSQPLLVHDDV

[8] = biological target: T1, Receptor-type tyrosine-protein kinase FLT3 (Homo sapiens, UniProt P36888); test: Inhibition of Flt3 autophosphorylation
T1 sequence (P36888 whole entry): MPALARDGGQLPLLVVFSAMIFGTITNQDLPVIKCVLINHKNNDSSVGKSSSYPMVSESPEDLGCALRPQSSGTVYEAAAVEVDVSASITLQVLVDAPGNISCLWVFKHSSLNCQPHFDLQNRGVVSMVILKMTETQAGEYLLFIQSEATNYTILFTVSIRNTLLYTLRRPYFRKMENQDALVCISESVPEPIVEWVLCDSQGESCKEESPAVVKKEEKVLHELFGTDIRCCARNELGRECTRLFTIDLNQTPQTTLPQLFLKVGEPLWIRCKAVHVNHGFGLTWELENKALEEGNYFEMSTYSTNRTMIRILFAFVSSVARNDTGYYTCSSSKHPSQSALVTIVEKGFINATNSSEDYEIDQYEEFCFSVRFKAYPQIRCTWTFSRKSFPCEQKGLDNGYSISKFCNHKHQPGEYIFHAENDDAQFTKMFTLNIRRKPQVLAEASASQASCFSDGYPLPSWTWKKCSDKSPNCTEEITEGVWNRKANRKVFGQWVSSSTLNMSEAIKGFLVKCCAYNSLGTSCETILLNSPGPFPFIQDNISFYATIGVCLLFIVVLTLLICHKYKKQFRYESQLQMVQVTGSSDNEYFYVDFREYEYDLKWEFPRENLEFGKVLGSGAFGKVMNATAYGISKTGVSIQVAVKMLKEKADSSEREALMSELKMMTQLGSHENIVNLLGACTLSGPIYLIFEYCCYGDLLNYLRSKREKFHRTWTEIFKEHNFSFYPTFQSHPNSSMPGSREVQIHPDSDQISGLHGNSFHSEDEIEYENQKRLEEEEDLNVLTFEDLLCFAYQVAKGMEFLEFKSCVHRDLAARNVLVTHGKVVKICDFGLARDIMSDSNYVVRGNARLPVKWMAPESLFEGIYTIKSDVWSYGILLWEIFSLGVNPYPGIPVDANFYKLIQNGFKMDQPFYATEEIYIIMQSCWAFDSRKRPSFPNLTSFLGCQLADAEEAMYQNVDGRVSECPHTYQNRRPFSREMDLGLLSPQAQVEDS

[9] = biological target: cAMP-dependent protein kinase (PKA) (Homo sapiens, UniProt P22694+P17612+P22612); test: Inhibition of Protein kinase A (PKA); type: protein assay; summary of the method: as §2
[10] = Lipophilicity was reported; type: physicochemical; conditions: octanol/water
[11] = Plasma concentration was determined after 1 hr at a dose 30 mg/kg administered orally to rat-13; type: ADME, organism-based; parameters: dose 30 mg/kg, route oral; conditions: po; summary of the method: as §1
[12] = Plasma concentration was determined after 8 hr at a dose 30 mg/kg administered orally to rat-13; type: ADME, organism-based; parameters: dose 30 mg/kg, route oral; conditions: po; summary of the method: as §1
[13] = Plasma concentration was determined after 8 hr at a dose 30 mg/kg administered orally to rat-14; type: ADME, organism-based; parameters: dose 30 mg/kg, route oral; conditions: po; summary of the method: as §1
[14] = pharmacokinetic parameter was evaluated after oral administration of 30 mg/kg to rat; type: ADME, organism-based; parameters: dose 30 mg/kg, route oral; conditions: in vivo
Summary of the method: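 Sprague-Dawley rats, n=3, dosed orally at 30 mg/kg. Plasma drug concentrations were followed to derive Tmax (h), Cmax (µg/mL), T1/2 (h) and AUC0-∞ (µg h/mL).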

[15] = Plasma concentration was determined after 1 hr at a dose 30 mg/kg administered orally to rat-14; type: ADME, organism-based; parameters: dose 30 mg/kg, route oral; conditions: po; summary of the method: as §1
[16] = Solubility in aqueous phosphate buffer (pH 7.4) at 20c was determined; type: physicochemical

| SMILES | IC50 [1] | also measured |
| --- | --- | --- |
| COc1cc2ncnc(N3CCN(C(=S)Nc4cccnc4)CC3)c2cc1OC | 410 nM | – |
| COc1cc2ncnc(N3CCN(C(=O)Nc4ccc(C(C)(C)C)cc4)CC3)c2cc1OC | 30 nM | – |
| COc1cc2ncnc(N3CCN(C(=NC#N)NCc4ccc(C(C)C)cc4)CC3)c2cc1OC | 1380 nM | – |
| COc1cc2ncnc(N3CCN(C(=S)NCC4(c5ccc(Cl)cc5)CC4)CC3)c2cc1OC | > 30000 nM | – |
| COc1cc2ncnc(N3CCN(C(=O)Oc4ccc([N+](=O)[O-])cc4)CC3)c2cc1OC | > 30000 nM | – |
| COc1cc2ncnc(N3CCN(C(=O)Nc4ccc(Br)cc4)CC3)c2cc1OC | 530 nM | – |
| COc1cc2ncnc(N3CCN(C(=S)NCc4ccccc4Cl)CC3)c2cc1OC | 980 nM | – |
| COc1cc2ncnc(N3CCN(C(=S)NCc4cccc(Cl)c4)CC3)c2cc1OC | 230 nM | – |
| COc1cc2ncnc(N3CCN(C(=NC#N)NCc4ccc(Cl)cc4)CC3)c2cc1OC | 960 nM | – |
| COc1cc2ncnc(N3CCN(C(=S)N[C@@H](C)c4ccccc4)CC3)c2cc1OC | 540 nM | – |
| COc1cc2ncnc(N3CCN(C(=O)NCc4ccc(Cl)cc4)CC3)c2cc1OC | 1270 nM | – |
| COc1cc2ncnc(N3CCN(C(=O)Nc4cccs4)CC3)c2cc1OC | 410 nM | – |
| COc1cc2ncnc(N3CCN(C(=O)NCc4ccc(C(C)C)cc4)CC3)c2cc1OC | 550 nM | – |
| COc1cc2ncnc(N3CCN(C(=S)NCc4ccc(Br)cc4)CC3)c2cc1OC | 30 nM | – |
| COc1cc2ncnc(N3CCN(C(=S)Nc4ccncc4)CC3)c2cc1OC | 980 nM | – |
| COc1cc2ncnc(N3CCN(C(=S)NCC4CCCCC4)CC3)c2cc1OC | > 10000 nM | – |
| COc1cc2ncnc(N3CCN(C(=S)N[C@H](C)c4ccccc4)CC3)c2cc1OC | > 30000 nM | – |
| COc1cc2ncnc(N3CCN(C(=S)Nc4ccc(Cl)cc4)CC3)c2cc1OC | 790 nM | – |
| COc1cc2ncnc(N3CCN(C(=O)NCC(=O)c4ccc(Br)cc4)CC3)c2cc1OC | 140 nM | – |

| SMILES | IC50 [1] | also measured |
| --- | --- | --- |
| COc1cc2ncnc(N3CCN(C(=NC#N)NCc4cccc(Cl)c4)CC3)c2cc1OC | 23500 nM | – |
| COc1cc2ncnc(N3CCN(C(=O)NCCc4ccc(Cl)cc4)CC3)c2cc1OC | 5840 nM | – |
| COc1cc2ncnc(N3CCN(C(=S)N(C)Cc4ccccc4)CC3)c2cc1OC | > 30000 nM | – |
| COc1cc2ncnc(N3CCN(C(=S)NCc4ccc(C(C)(C)C)cc4)CC3)c2cc1OC | 160 nM | – |
| COc1cc2ncnc(N3CCN(C(=S)NC(=O)c4ccc(Cl)cc4)CC3)c2cc1OC | > 30000 nM | – |
| COc1cc2ncnc(N3CCN(C(=O)NCc4ccc(F)cc4)CC3)c2cc1OC | 9590 nM | – |
| COc1cc2ncnc(N3CCN(C(=S)NCCc4ccc(Cl)cc4)CC3)c2cc1OC | 1090 nM | – |
| COc1cc2ncnc(N3CCN(C(=S)NCc4ccc(C)cc4)CC3)c2cc1OC | 30 nM | – |
| COc1ccc(CNC(=O)N2CCN(c3ncnc4cc(OC)c(OC)cc34)CC2)cc1 | 3060 nM | concentration at 8 h [2]: 1900 ng/mL; concentration at 8 h [3]: 1400 ng/mL; concentration at 1 h [4]: 7300 ng/mL; concentration at 1 h [5]: 11600 ng/mL |
| COc1cc2ncnc(N3CCN(C(=O)NS(=O)(=O)c4ccc(Cl)cc4)CC3)c2cc1OC | > 30000 nM | – |
| COc1cc2ncnc(N3CCN(C(=S)Nc4cncc(Cl)c4)CC3)c2cc1OC | 550 nM | – |
| COc1cc2ncnc(N3CCN(C(=O)Nc4cccnc4)CC3)c2cc1OC | > 30000 nM | – |
| COc1cc2ncnc(N3CCN(C(=S)Nc4ccccn4)CC3)c2cc1OC | > 30000 nM | – |
| COc1cc2ncnc(N3CCN(/C(=C/[N+](=O)[O-])NCc4ccc5c(c4)OCO5)CC3)c2cc1OC | > 30000 nM | – |
| COc1ccc(CNC(=S)N2CCN(c3ncnc4cc(OC)c(OC)cc34)CC2)cc1OC | 2410 nM | – |
| COc1cc2ncnc(N3CCN(C(=O)N(C)c4ccc(Br)cc4)CC3)c2cc1OC | > 30000 nM | – |
| COc1cc2ncnc(N3CCN(C(=O)Nc4ccsc4)CC3)c2cc1OC.Cl | – | IC50 (Protein kinase C (PKC)): > 30 uM l-1; IC50 [6]: > 30 uM l-1; IC50 [7]: 800 nM; IC50 [8]: 7020 nM; IC50 [9]: > 30 uM l-1 |
| COc1cc2ncnc(N3CCN(C(=S)NCc4ccc(C(C)C)cc4)CC3)c2cc1OC | 200 nM | – |
| COc1cc2ncnc(N3CCN(C(=O)NCc4ccc(C(C)(C)C)cc4)CC3)c2cc1OC | 110 nM | – |

| SMILES | IC50 [1] | also measured |
| --- | --- | --- |
| COc1cc2ncnc(N3CCN(C(=O)NCc4ccc5c(c4)OCO5)CC3)c2cc1OC | 1870 nM | – |
| COc1cc2ncnc(N3CCN(C(=NC#N)NCc4ccccc4Cl)CC3)c2cc1OC | > 30000 nM | – |
| COc1cc2ncnc(N3CCN(C(=O)NCc4ccsc4)CC3)c2cc1OC | > 30000 nM | – |
| COc1cc2ncnc(N3CCN(C(NCc4ccc(Cl)cc4)=C(C#N)C#N)CC3)c2cc1OC | 5240 nM | – |
| COc1cc2ncnc(N3CCN(C(=O)Nc4ccc(Oc5ccccc5)cc4)C(C)C3)c2cc1OC (stereo not given) | 80 nM | – |
| COc1cc2ncnc(N3CCN(C(=O)Nc4cncc(Cl)c4)CC3)c2cc1OC | 8230 nM | – |
| COc1cc2ncnc(N3CCN(C(=O)Nc4ccccn4)CC3)c2cc1OC | > 10000 nM | – |
| COc1cc2ncnc(N3CCN(/C(S)=N\Cc4ccc(Oc5ccccc5)cc4)CC3)c2cc1OC | 960 nM | – |
| COc1cc2ncnc(N3CCN(/C(S)=N\CC4CCCO4)CC3)c2cc1OC (stereo not given) | > 30000 nM | – |
| COc1cc2ncnc(N3CCN(C(=O)Nc4ccc([N+](=O)[O-])cc4)CC3)c2cc1OC | – | logD [10]: 3.22 |
| COc1cc2ncnc(N3CC(C)N(/C(S)=N\Cc4ccccc4)C(C)C3)c2cc1OC (stereo not given) | 640 nM | – |
| COc1cc2ncnc(N3CCN(C(=S)NCCc4cccnc4)CC3)c2cc1OC | 20100 nM | – |
| COc1cc2ncnc(N3CCN(C(=O)Nc4ccncc4)CC3)c2cc1OC | 14100 nM | – |
| COc1cc2ncnc(N3CCN(/C(S)=N\Cc4cccnc4)CC3)c2cc1OC.Cl.Cl | 280 nM | concentration at 1 h [11]: 2600 ng/mL; logD [10]: 2.49; concentration at 8 h [12]: < 100 ng/mL; concentration at 8 h [13]: < 100 ng/mL; AUC [14]: 9840 ng·h/mL; Cmax [14]: 6980 ng/mL; Tmax [14]: 0.67 h; half-life [14]: 2.11 h; concentration at 1 h [15]: 2600 ng/mL; solubility [16]: 2.2 µg/mL |
| COc1cc2ncnc(N3CCN(C(=NC#N)NCc4ccc5c(c4)OCO5)CC3)c2cc1OC | 190 nM | – |
| COc1cc2ncnc(N3CCN(C(=NC#N)NCc4ccc(C)cc4)CC3)c2cc1OC | 340 nM | – |
| COc1cc2ncnc(N3CCN(C(=O)NCc4ccc(C)cc4)CC3)c2cc1OC | 2940 nM | – |
| COc1cc2ncnc(N3CC(C)N(C(=O)Nc4ccc(Oc5ccccc5)cc4)CC3C)c2cc1OC (stereo not given) | > 30000 nM | – |
| COc1cc2ncnc(N3CCN(C(=O)NCc4ccc(Br)cc4)CC3)c2cc1OC | 740 nM | – |
